Structures can show the parent of a compound that is named as a salt.
Legend:
[1] = system: GST enzyme isolated from blueberry fruits (Vaccinium arctostaphylos L.); experiment: In vitro inhibition of purified blueberry fruit GST by pesticides; type: biochemical; settings: for Ki: Lineweaver-Burk graphs, 1/V versus 1/[GSH]; for Ki / Inhibition type: GSH as substrate; for IC50: from activity (%) - pesticide concentration graphs, minimum five concentrations; for Inhibition type: from Lineweaver-Burk graphs
Method in brief: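 GST purified from ripe berries (stored at -20 °C). The 1 mL assay used 0.1 M K-phosphate pH 7.0, CDNB (25 mM stock in ethanol) and GSH (20 mM stock). It was started with enzyme and absorbance was read for 3 min. Pesticides were tested at ≥5 concentrations against a no-pesticide control set as 100%. Ki and inhibition type came from 1/V versus 1/[GSH] plots.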

[2] = system: GST enzyme isolated from blueberry fruits (Vaccinium arctostaphylos L.); experiment: Kinetic studies of purified blueberry fruit GST with substrates CDNB and GSH; type: biochemical; settings: CDNB 0.05-1.6 mM at fixed GSH 20 mM; GSH 0.05-1.6 mM at fixed CDNB 25 mM
Method in brief: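 The enzyme was blueberry GST purified by Sephadex G-100 gel filtration then GSH-agarose affinity chromatography with GSH gradient elution. Reactions were 1 mL in 0.1 M K-phosphate buffer pH 7.0, with one substrate varied and the other held fixed. The reaction was started by rapid enzyme addition and absorbance was followed spectrophotometrically for 3 min.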

Compound: CC1(C)C(C=C(Cl)Cl)C1C(=O)OC(C#N)c1cccc(Oc2ccccc2)c1 (centres unmarked) [Cypermethrin, [Cyano-(3-phenoxyphenyl)methyl] 3-(2,2-dichloroethenyl) -2,2-dimethylcyclopropane-1-carboxylate]
- Ki [1]: 310 ± 88 µM
- IC50 [1]: 320 µM
- Inhibition of GST enzyme activity in vitro (in words) [1]: inhibited

Compound: O=[N+]([O-])NC1=NCCN1Cc1ccc(Cl)nc1 [Imidacloprid, N-{1 - [(6-Chloro-3-pyridyl)methyl] -4,5-dihydroimidazol-2-yl} nitramide]
- Ki [1]: 630 ± 283 µM
- IC50 [1]: 490 µM
- Inhibition of GST enzyme activity in vitro (in words) [1]: inhibited

Compound: O=C(O)COc1ccc(Cl)cc1Cl [2,4 Dichlorophenoxy acetic acid]
- Ki [1]: 188 ± 85 µM
- Inhibition type [1]: competitive
- IC50 [1]: 460 µM
- Inhibition of GST enzyme activity in vitro (in words) [1]: inhibited

Compound: CC(=NC#N)N(C)Cc1ccc(Cl)nc1 [Acetamiprid, N - [(6-chloro-3-pyridyl)methyl] -N′-cyano-N-methyl-acetamidine]
- Ki [1]: 1560 ± 733 µM
- Inhibition type [1]: competitive
- IC50 [1]: 4100 µM
- Inhibition of GST enzyme activity in vitro (in words) [1]: inhibited

Compound: COP(=O)(OC)OC=C(Cl)Cl [Dichlorvos, 2,2-dichlorovinyl dimethyl phosphate]
- Ki [1]: 17.5 ± 5 µM
- IC50 [1]: 24 µM
- Inhibition of GST enzyme activity in vitro (in words) [1]: inhibited

Compound: (R) -2- [4- (6-chloro-1,3-benzoxazol-2-yloxy) phenoxy] propionic acid [Fenoxaprop-p-ethyl]
- Ki [1]: 133 µM
- Inhibition type [1]: competitive
- IC50 [1]: 230 µM
- Inhibition of GST enzyme activity in vitro (in words) [1]: inhibited

Compound: O=C(O)CNCP(=O)(O)O [Glifosat- izopropilamine salt, glyphosate isopropylamine salt]
- Ki [1]: 266 ± 100 µM
- Inhibition type [1]: competitive
- IC50 [1]: 160 µM
- Inhibition of GST enzyme activity in vitro (in words) [1]: inhibited

Compound: g-glu-cys-gly [GSH]
- Vmax [2]: 0.048 EU/ml

— paper PMC6460380 (Heliyon, 2019)
